Bioassay records from PubChem.
TAAR1 antag: antagonists of human TAAR1 | CHO RD-HGA16 TAAR1, Fluo-8 calcium fluorescence, antagonist | actives 1.5% (n = 360,000) | Q96RJ0 | inhibition, % at 3 µM;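 active means inhibition above a per-plate cutoff, the mean inhibition of test compounds on that plate plus 3 SD, cut at about 49% in these data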;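 further: 0% = DMSO plus EC80 beta-PEA response and 100% = DMSO alone without agonist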
Target sequence (Q96RJ0 whole entry, looked up): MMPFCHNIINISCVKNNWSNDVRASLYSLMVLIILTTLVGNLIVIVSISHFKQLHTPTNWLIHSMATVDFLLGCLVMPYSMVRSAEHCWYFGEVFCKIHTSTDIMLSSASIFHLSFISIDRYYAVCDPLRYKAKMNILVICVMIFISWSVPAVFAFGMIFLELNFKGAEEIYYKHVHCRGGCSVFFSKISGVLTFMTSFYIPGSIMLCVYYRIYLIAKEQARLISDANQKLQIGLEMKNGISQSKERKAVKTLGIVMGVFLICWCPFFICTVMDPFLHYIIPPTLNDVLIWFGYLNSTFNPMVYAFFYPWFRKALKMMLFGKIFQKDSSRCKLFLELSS
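Material: CHO RD-HGA16 cells bearing hTAAR1; compound dosing: one-point dosing, 3 µM nominal final; schedule: dye loading 75 min at 37 °C, then 30 min room temperature; measured by: calcium fluorescence with Fluo-8; control set: vehicle and agonist controls; replication: n of 1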
V1aR counter: activates human V1a receptor in oxytocin agonist counter-screen; P37288; CHO-V1R cells, Fluo-8 calcium fluorescence, agonist mode; 0% DMSO, 100% 3 nM vasopressin; activation, % at 3 µM; actives 0.25% (n = 320,000);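 active means activation above the mean activation of all tested compounds plus 3 SD, per screening run, cut at about 20% in these data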;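 further: signal is peak over basal fluorescence ratio across a 100 second FLIPR read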
OXTR agonist: activates the human oxytocin receptor. P30559. CHO-OTR cells, Fluo-8 calcium fluorescence; normalized: DMSO 0%, oxytocin 100%. activation, % at 3 µM. actives 0.32% (n = 320,000);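 active means activation above the mean of all tested compounds plus 3 SD, cutoff set per screening run, cut at about 20% in these data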;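 further: peak over basal fluorescence ratio from a 100 s FLIPR kinetic read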
Target sequence (P30559 whole entry, looked up): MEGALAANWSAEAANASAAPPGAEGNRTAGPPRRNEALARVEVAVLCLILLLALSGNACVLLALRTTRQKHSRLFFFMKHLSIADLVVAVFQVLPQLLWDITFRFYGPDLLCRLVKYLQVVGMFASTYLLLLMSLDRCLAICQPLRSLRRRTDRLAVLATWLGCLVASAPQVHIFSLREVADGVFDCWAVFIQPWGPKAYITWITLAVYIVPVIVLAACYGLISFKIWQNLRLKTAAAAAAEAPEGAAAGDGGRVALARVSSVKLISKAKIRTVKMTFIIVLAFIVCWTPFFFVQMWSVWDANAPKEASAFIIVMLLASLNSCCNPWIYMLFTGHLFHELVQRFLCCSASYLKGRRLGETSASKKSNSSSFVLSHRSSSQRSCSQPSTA
TAAR1 agonist: agonists of human TAAR1 | Q96RJ0 | CHO RD-HGA16 TAAR1, Fluo-8 calcium fluorescence; vehicle wells 0%, saturating PEA agonist 100% | activation, % at 3 µM | actives 0.99% (n = 360,000);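 active means activation above the mean activation of all test compounds in the run plus 3 SD, cut at about 38% in these data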
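Signal – calcium-sensitive Fluo-8 signal, excitation 470-495, emission 515-575 nm · System – RD-HGA16 (CHO) cells co-expressing Gα16 and hTAAR1 · Incubation – 17-24 h seeding, 75 min 37 °C dye, 30 min RT · Compound dosing – 3 µM single concentration · Repeats – no replicates (n 1)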
OXTR potentiate: human OXTR potentiation | P30559 | CHO-OTR cells, Fluo-8 calcium fluorescence, potentiator mode; 0% = oxytocin EC15, 100% = EC100 | activation, % at 3 µM | actives 0.061% (n = 320,000) | AID 2445;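 active means activation above that plate's cutoff, the mean activation of tested compounds plus 3 SD, cut at about 6.6% in these data, passing the limit was not always enough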;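 further: 100% uses oxytocin at 75 nM as the full agonist control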
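Material: human OTR in CHO cells. Compound: 3.0 µM, one dose. Timing: compound 6 min at room temperature before oxytocin, 100 s read. Evaluation: % activation of max/min ratio relative to oxytocin controls. Replication: single well per compound, singlicate. Signal: Fluo-8 calcium dye fluorescence.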
TAAR1 nonsel count: nonselective antagonist in TAAR1 antagonist counter-screen; counterscreen cell line, calcium fluorescence, antagonist mode; actives 77% (n = 2,400); shares compounds with TAAR1 antag; AID 651780; inhibition, % at 3 µM; in the data active means inhibition above about 22%;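 further: CHO-Ga16 host cells stimulated with ATP at an EC80 level; 0% = agonist EC80 plus vehicle and 100% = vehicle without agonist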
TAAR1 antag conf: confirmation of human TAAR1 antagonists; shares compounds with TAAR1 antag; TAAR1-expressing cells, fluorescence antagonist read-out; inhibition, % at 3 µM; actives 40% (n = 2,400); in the data active means inhibition above about 49%;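 further: CHO-Ga16 host cells challenged with agonist PEA near its EC80; 0% = agonist at EC80 plus vehicle and 100% = vehicle with no agonist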
Ga16 nonsel ag: counter-screen for TAAR1 antagonists: nonselective Ga16 agonists; Ga16-expressing cells, calcium fluorescence, agonist counterscreen; AID 651953; shares compounds with TAAR1 antag; actives 18% (n = 2,400); activation, % at 3 µM; in the data active means activation above about 12%;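 further: 0% = vehicle wells and 100% = saturating stimulus response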
TAAR1 ag count: activates human TAAR1 in antagonist counter-screen | AID 651955 | actives 2% (n = 2,400) | hTAAR1 cell line, fluorescence activation, agonist mode | activation, % at 3 µM | shares compounds with TAAR1 antag; in the data active means activation above about 37%;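 further: CHO cells stably expressing TAAR1 with calcium dye readout; 0% = DMSO vehicle and 100% = full agonist response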
* = called active by the depositor; x = not tested or not shown. Most compounds without a hit are left out; they make up all but 2.3% or so of the library.

SMILES | TAAR1 antag | V1aR counter | OXTR agonist | TAAR1 agonist | OXTR potentiate | TAAR1 nonsel count | TAAR1 antag conf | Ga16 nonsel ag | TAAR1 ag count
Cc1csc(NC(=O)c2c(-c3ccccc3)noc2C)n1 | -7.4 | -0.3 | -0.1 | -1.2 | -4.4 | x | x | x | x
O=C(NCCCc1ccccc1)c1cccc(NC(=O)C2CCCC2)c1 | 21.9 | x | x | 7.9 | x | x | x | x | x
CCS(=O)(=O)N1N=C(c2cccs2)CC1c1cc2cc(C)ccc2nc1Cl (stereo not drawn) | 49.5* | 0.7 | 1.0 | 4.7 | -1.9 | 10.9 | 18.5 | 10.1 | 8.8
CCn1cnc2c(Nc3cc(F)cc(F)c3)nc(C#N)nc21 | -5.9 | -0.6 | -0.1 | 11.1 | -5.3 | x | x | x | x
Cc1nnc(NC(=O)CSc2ncnc3c2cnn3-c2ccccc2C)s1 | 1.6 | 0.4 | 0.8 | 2.1 | 0.3 | x | x | x | x
CCN(CC)S(=O)(=O)c1cc(NC(=O)c2ccccc2OCc2c(C)noc2C)ccc1C | 63.6* | x | x | 2.9 | x | 24.3* | 44.0 | 2.6 | -1.8
CC(C)=N/N=C1/NC(=O)C(c2ccccc2)S1 (stereo not drawn) | 54.9* | x | x | 33.6 | x | 7.0 | 0.4 | 6.6 | 7.8
N#Cc1nc(Nc2cccc(Cl)c2)c2ncn(C3CCCC3)c2n1 | 75.5* | 1.3 | 1.8 | 19.4 | -0.5 | 22.3* | 32.2 | 2.4 | 2.2
C[C@@H]1CN(C(=O)OC(C)(C)C)CCN1c1ccc(N2CCS(=O)(=O)CC2)c(C#N)c1 | 16.3 | x | x | 11.6 | x | x | x | x | x
COc1ccc(CC(N)c2csc(NC(=O)c3ccc(F)cc3)n2)cc1 (stereo not drawn) | 34.2 | x | x | 21.4 | x | x | x | x | x
O=C(COC(=O)c1cc(=O)c2ccccc2o1)NCc1ccc(Cl)cc1 | -27.1 | x | x | 2.7 | x | x | x | x | x
O=C(Cc1ccccc1F)Nc1nc(-c2ccc(F)cc2)cs1 | 73.9* | 4.4 | -1.9 | 4.9 | -9.4 | 30.0* | 59.4* | 8.7 | 13.7
Cc1cccc(NC(=O)c2nc[nH]c2C(=O)NCCCNC(=O)c2[nH]cnc2C(=O)Nc2cccc(C)c2)c1 | 38.4 | 0.1 | 1.6 | 9.6 | -4.5 | x | x | x | x
O=C(c1[nH]c(C(F)(F)F)nc1-c1ccccc1)N1CCN(C/C=C/c2ccccc2)CC1 | 8.9 | x | x | 0.1 | x | x | x | x | x
Cc1nn(-c2ccccn2)c2c1-c1nc(N3CCOCC3)ncc1CC2 | 70.1* | -0.2 | -1.8 | 15.5 | -6.9 | 27.1* | 48.6* | 5.7 | 5.0
CCn1c(C)nc2cc(C(=O)NNC(=S)Nc3ccc(F)cc3)ccc21 | -38.6 | -0.2 | 0.3 | 3.7 | -1.8 | x | x | x | x
COc1ccc(OC)c(CCNC(=O)Cc2ccc(NC(=O)C3=C(C)OCCS3)cc2)c1 | -13.7 | x | x | -0.7 | x | x | x | x | x
CC(C)c1ccc(Nc2nnc(SCC(=O)NCC3CCCO3)s2)cc1 (stereo not drawn) | -0.8 | 1.6 | 0.8 | 1.2 | -2.3 | x | x | x | x
CCOC(=O)C1=C(C)NC(C)=C(C(=O)OCC)C1C(=O)OCC(=O)NC(C)C | 60.0* | -0.2 | -0.6 | 15.8 | -5.4 | 22.7* | 45.4 | 7.5 | 9.5
COc1cc(OC)nc(Nc2nc(C(N)Cc3ccccc3)cs2)n1 (stereo not drawn) | -7.3 | x | x | 17.5 | x | x | x | x | x
COc1ccc(C(=O)Nc2nc(CC(=O)NCc3c(F)cccc3F)cs2)cc1 | 70.9* | x | x | 12.9 | x | 24.9* | 49.7* | 13.5* | 11.7
COCCNC(=O)C1(C)CCCN(C(=O)c2ccccc2C(F)(F)F)C1 (stereo not drawn) | -18.5 | x | x | 0.4 | x | x | x | x | x
c1ccc(Nc2ccc3c4c(cccc24)CC3)cc1 | 38.3 | 4.2 | 0.9 | 23.3 | -3.4 | x | x | x | x
CC(C)CCN1CCN=C1Nc1ccccc1 | 108.3* | 0.0 | 0.9 | 14.6 | -9.1 | 2.1 | -5.7 | 0.1 | -0.1
COc1ccc(-c2cc(C(=O)N3CCN(c4ncccn4)CC3)c3ccccc3n2)cc1 | 52.2* | 2.7 | -1.6 | 35.3 | -4.2 | 29.5* | 48.0 | 9.8 | 8.2
SMILES | TAAR1 antag | V1aR counter | OXTR agonist | TAAR1 agonist | OXTR potentiate | TAAR1 nonsel count | TAAR1 antag conf | Ga16 nonsel ag | TAAR1 ag count
Cc1ccc(Cl)cc1-c1cc(C(=O)NCc2ccc(C(F)(F)F)cc2)[nH]n1 | 76.7* | x | x | 34.7 | x | 42.4* | 65.8* | 32.5* | 58.0*
CC(C)(C)NC(=O)COC(=O)c1c2c(nc3ccccc13)CCC2 | 60.1* | -1.0 | -1.4 | 8.4 | -7.9 | 26.8* | 40.7 | 6.9 | 5.7
O=C(NCCC1=CCCCC1)C1CCN(S(=O)(=O)c2ccccc2)CC1 | 13.1 | 1.0 | -0.4 | -0.2 | -2.7 | x | x | x | x
Cc1ccccc1C(=O)N1CCN(c2ccc(NC(=O)c3ccco3)cc2Cl)CC1 | 51.9* | 8.4 | 8.2 | 19.7 | -9.3 | 22.6* | 37.4 | 9.3 | 6.8
O=C(c1cc(-c2cccnc2)nc2ccccc12)N1CCN(S(=O)(=O)c2cccs2)CC1 | 51.4* | 2.4 | -1.4 | 17.4 | -5.9 | 21.8* | 33.6 | 6.3 | 5.5
Cc1cc(Nc2cccc(Br)c2)cc(=O)n1-c1cccc(Br)c1 | -22.2 | x | x | -0.4 | x | x | x | x | x
O=C(CSc1nnc(-c2ccc(Br)cc2)o1)Nc1cccc2ccccc12 | 58.5* | 0.3 | -0.8 | 20.1 | -0.3 | 30.1* | 19.4 | 4.8 | 4.4
COc1ccc(C(=O)Nc2nc(CC(=O)NCc3ccc(F)cc3)cs2)cc1 | 71.7* | 7.6 | 4.2 | 15.8 | -11.7 | 48.3* | 65.6* | 14.5* | 11.2
CCOC(=O)c1cc(-c2ccccc2)nn1CC1CC(c2ccc(Cl)cc2)=NO1 (stereo not drawn) | 79.6* | -0.9 | -0.4 | 12.9 | -16.0 | 24.5* | 46.7 | 5.8 | 3.1
CC(C)(C)NC(=O)COC(=O)c1ccccc1OCC(=O)Nc1ccc(Br)cc1 | 51.0* | 0.2 | -1.4 | 10.2 | -6.2 | 23.8* | 42.6 | 8.8 | 8.5
Cc1noc(C)c1CSCC(=O)Nc1nc(-c2ccc(F)c(F)c2)cs1 | 81.5* | 4.7 | 0.9 | 9.8 | -16.0 | 49.2* | 58.0* | 9.4 | 4.1
Cc1cc(/C=C(\C#N)C(=O)NCc2cccs2)c(C)n1-c1ccccc1F | 68.5* | 0.2 | -1.6 | 1.6 | -17.7 | 17.1 | 61.1* | 2.4 | 3.9
CC(C)[C@H](NC(=O)c1ccccc1)C(=O)OCc1nc2scc(-c3ccccc3)c2c(=O)[nH]1 | 73.0* | 8.9 | 3.4 | 12.5 | -5.7 | 36.1* | 54.9* | 10.8 | 14.0
COc1cc(/C=N/NC(=O)c2cc(-c3ccccc3)nc3ccccc23)ccc1O | 35.5 | 2.6 | -0.5 | 11.4 | -14.4 | x | x | x | x
